Reference: ChEMBL document CHEMBL1124063, “Arteether, a new antimalarial drug: synthesis and antimalarial properties” (J Med Chem, 1988)
Values after ≈ are worked out from the molar mass of the structure shown.

How the values were obtained:
Plasmodium falciparum [1] = test: Inhibitory concentration against Plasmodium falciparum D6 (Sierra Leone); type: functional, organism-based
Outline: (§1)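 Micromanipulation-derived P. falciparum clones were tested by semiautomated microdilution at 0.5% parasitemia and 1.5% hematocrit. Drugs were dissolved in DMSO and diluted in medium with 10% plasma, giving serial dilutions over a 64-fold range. Plates were held at 37 °C under 5% O2/5% CO2/90% N2 for 24 h, then pulsed with tritiated hypoxanthine for 18–20 h. Uptake was counted by scintillation, and IC50 was obtained by nonlinear regression.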

Plasmodium falciparum [2] = test: Inhibitory concentration against Plasmodium falciparum W2 Indochina; type: functional, organism-based; outline: as §1
Plasmodium berghei [3] = test: Blood schizonticidal activity against Plasmodium berghei ART; type: functional
Outline: (§2)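 Mice infected with parasitised donor blood of drug-sensitive or drug-resistant lines were given a single subcutaneous dose daily on 4 consecutive days, starting 3 h post-infection, across a dose range. Compounds were dissolved in water or sonicated into 0.1% Tween 80. Parasitaemia was read from thin blood films 1 day after treatment ended and compared with sham-treated controls. ED50/ED90 came from log dose/probit plots, with a resistance index at the ED90 level.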

Plasmodium berghei [4] = test: Blood schizonticidal activity against Plasmodium berghei N/1100; type: functional; outline: as §2
Plasmodium berghei [5] = test: Blood schizonticidal activity against Plasmodium berghei PYR; type: functional; outline: as §2
Plasmodium berghei [6] = test: Blood schizonticidal activity against Plasmodium berghei ORA; type: functional; outline: as §2
Plasmodium berghei [7] = test: Blood schizonticidal activity against Plasmodium berghei QS; type: functional; outline: as §2
Plasmodium berghei [8] = test: Blood schizonticidal activity against Plasmodium berghei N/HAL; type: functional; outline: as §2
Plasmodium berghei [9] = test: Blood schizonticidal activity against Plasmodium berghei P; type: functional; outline: as §2
Plasmodium berghei [10] = test: Blood schizonticidal activity against Plasmodium berghei RC; type: functional; outline: as §2
Plasmodium berghei [11] = test: Blood schizonticidal activity against Plasmodium berghei MEN; type: functional; outline: as §2
Plasmodium berghei [12] = test: Blood schizonticidal activity against Plasmodium berghei 1100; type: functional; outline: as §2
Plasmodium berghei [13] = test: Blood schizonticidal activity against Plasmodium berghei NS; type: functional; outline: as §2
Plasmodium berghei [14] = test: Blood schizonticidal activity against Plasmodium berghei N; type: functional; outline: as §2
Plasmodium berghei [15] = test: Blood schizonticidal activity against Plasmodium berghei B; type: functional; outline: as §2
Plasmodium berghei [16] = test: Blood schizonticidal activity against Plasmodium berghei NPN; type: functional; outline: as §2
Plasmodium falciparum [17] = test: In vitro inhibitory activity against Plasmodium falciparum (sierra leone clone); type: functional, organism-based

Row | Structure (SMILES) | IC50 (Plasmodium falciparum [1]) [nM] | IC50 (Plasmodium falciparum [2]) [nM] | ED90 (Plasmodium berghei [3]) | I 90 (Plasmodium berghei [3]) | I 90 (Plasmodium berghei [4]) | ED90 (Plasmodium berghei [5]) | I 90 (Plasmodium berghei [5]) | ED90 (Plasmodium berghei [6]) | I 90 (Plasmodium berghei [6]) | ED90 (Plasmodium berghei [7]) | I 90 (Plasmodium berghei [7]) | ED90 (Plasmodium berghei [8]) | I 90 (Plasmodium berghei [8]) | ED90 (Plasmodium berghei [9]) | I 90 (Plasmodium berghei [9]) | ED90 (Plasmodium berghei [10]) | I 90 (Plasmodium berghei [10]) | ED90 (Plasmodium berghei [11]) | I 90 (Plasmodium berghei [11]) | IC50 (Plasmodium falciparum [17]) [ng/mL] | further results
1 | C[C@H]1[C@H](OC(=O)CCC(=O)O)O[C@@H]2O[C@@]3(C)CC[C@H]4[C@H](C)CC[C@@H]1[C@@]24OO3 [SODIUM ARESUNATE] | 2.18 | 1.66 | – | – | – | – | – | – | – | – | – | – | – | – | – | – | – | – | – | – | –
2 | CCO[C@@H]1O[C@@H]2OC3(C)CC[C@H]4[C@H](C)CC[C@@H]([C@H]1C)[C@@]24OO3 (single isomer, unassigned) [ALPHA-ARTEETHER] | 4.18 | 3.07 | 29 | 22.3 | 3.4 | 1.3 | 1.1 | 0.8 | 0.7 | 13.8 | 10.6 | 9.5 | 7.3 | 2.5 | 2.1 | 16.5 | 13.8 | 1.7 | 1.4 | – | ED90 (Plasmodium berghei [12]): 4.1; ED90 (Plasmodium berghei [13]): 1.5; I 90 (Plasmodium berghei [13]): 1.3; ED90 (Plasmodium berghei [14]): 1.3; I 90 (Plasmodium berghei [14]): 1; ED90 (Plasmodium berghei [15]): 2.9; I 90 (Plasmodium berghei [15]): 2.4; ED90 (Plasmodium berghei [16]): 3.5; I 90 (Plasmodium berghei [16]): 2.9
3 | C[C@@H]1CC[C@H]2[C@@H](C)C(=O)O[C@@H]3O[C@@]4(C)CC[C@@H]1[C@]32O4 [DEOXYARTEMISININ] | 2860 | – | – | – | – | – | – | – | – | – | – | – | – | – | – | – | – | – | – | – | –
4 | OC(c1cc(C(F)(F)F)nc2c(C(F)(F)F)cccc12)C1CCCCN1 (stereo not given) [MEFLOQUINE] | 33.4 | 5.75 | – | – | – | – | – | – | – | – | – | – | – | – | – | – | – | – | – | – | –
5 | CO[C@H]1O[C@@H]2O[C@@]3(C)CC[C@H]4[C@H](C)CC[C@@H]([C@H]1C)[C@@]24OO3 [ARTEMETHER] | 4.49 | 3.34 | – | – | – | – | – | – | – | – | – | – | – | – | – | – | – | – | – | – | –
6 | CCO[C@H]1O[C@@H]2OC3(C)CC[C@H]4[C@H](C)CC[C@@H]([C@H]1C)[C@@]24O3 (single isomer, unassigned) | 580 | – | – | – | – | – | – | – | – | – | – | – | – | – | – | – | – | – | – | 172 (≈ 0.579 µM) | –
7 | C[C@H]1[C@@H](O)O[C@@H]2O[C@@]3(C)CC[C@H]4[C@H](C)CC[C@@H]1[C@@]24OO3 [ARTENIMOL] | 1.83 | 1.79 | – | – | – | – | – | – | – | – | – | – | – | – | – | – | – | – | – | 0.52 (≈ 0.00183 µM) | –
8 | CCO[C@H]1O[C@@H]2O[C@@]3(C)CC[C@H]4[C@H](C)CC[C@@H]([C@H]1C)[C@@]24OO3 [ARTEMOTIL] | 4.07 | 2.94 | 2.3 | 4.6 | 3.8 | 0.8 | 0.7 | 0.8 | 0.7 | 1.4 | 2.8 | 2.1 | 4.2 | 0.8 | 0.7 | 8.2 | 7.5 | 2.2 | 2 | 1.27 (≈ 0.00407 µM) | ED90 (Plasmodium berghei [12]): 4.2; ED90 (Plasmodium berghei [13]): 2.2; I 90 (Plasmodium berghei [13]): 2; ED90 (Plasmodium berghei [14]): 0.5; I 90 (Plasmodium berghei [14]): 1; ED90 (Plasmodium berghei [15]): 0.9; I 90 (Plasmodium berghei [15]): 0.8; ED90 (Plasmodium berghei [16]): 2.5; I 90 (Plasmodium berghei [16]): 2.3
9 | C[C@H]1[C@@H](O)O[C@@H]2OC3(C)CC[C@H]4[C@H](C)CC[C@@H]1[C@@]24O3 (single isomer, unassigned) | 506 | – | – | – | – | – | – | – | – | – | – | – | – | – | – | – | – | – | – | 136 (≈ 0.505 µM) | –
10 | C[C@@H]1CC[C@H]2[C@@H](C)C(=O)O[C@@H]3O[C@@]4(C)CC[C@@H]1[C@]32OO4 [ARTEMISININ] | 10.5 | 6.41 | 49 | 21.3 | 4 | 4.8 | 1.1 | 7.5 | 1.8 | 24 | 10.4 | 31 | 13.5 | 12 | 2.9 | 630 | 150 | 6.2 | 1.5 | 2.97 (≈ 0.0105 µM) | ED90 (Plasmodium berghei [12]): 17; ED90 (Plasmodium berghei [13]): 10; I 90 (Plasmodium berghei [13]): 2.4; ED90 (Plasmodium berghei [14]): 2.3; I 90 (Plasmodium berghei [14]): 1; ED90 (Plasmodium berghei [15]): 8.2; I 90 (Plasmodium berghei [15]): 2; ED90 (Plasmodium berghei [16]): 90; I 90 (Plasmodium berghei [16]): 21.4
